Only some compounds are listed: those with a hit (about 5.9% of all), similar ones and a draw of the others.
PTK2B oligo ant – antagonists of Pyk2 self-association, primary screen, Q293 cells, FERM NanoBiT luminescence, HTS; Protein-tyrosine kinase 2-beta (Homo sapiens), Q14289; stronger effect = lower value; z-score (the deposit names both 25 µM and 10 µM); 99,000 compounds, 0.83% hits;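 active = Z-score of -3 or lower, scaled per plate to the spread of control and sample wells; inactive = z-score above -3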;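 note: negative z-score means lost luminescence so less FERM oligomerization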
H69AR inhibit – proliferation blockers of H69AR lung cancer cells, primary screen, cell-based, human, 86K library; H69AR lung tumor viability, ATP luminescence, 72 h; stronger effect = lower value; viability, % at 10 µM; 85,000 compounds, 6% hits;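 active = viability at or below 40%; inactive = viability above 40%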;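 note: multidrug resistant small cell line overexpressing MRP-1 efflux transporter; 100% = mean luminescence of untreated control wells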
Fibroblast inh – antiproliferative effect on LL 47 fibroblasts – human, LL 47 cells, CellTiter-Glo luminescence, primary screen; LL 47 human lung fibroblast viability, ATP luminescence; stronger effect = lower value; viability, % at 10 µM; 85,000 compounds, 1.1% hits;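 active = viability at or below 50% in the single dose screen; inactive = viability above 50%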;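 note: compound exposure lasted 72 h before the ATP readout; 100% = median luminescence of untreated cell-only wells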
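Assay system: human lung fibroblast line LL 47, low passage. Input: 1,150 fibroblasts seeded per well. Times: overnight cell rest, 72 h compound treatment at 37 °C. Evaluation: % viability of median cell-only signal. Technique: luminescent ATP detection, CellTiter-Glo. Control set: cell-only wells, no compound.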
MT1-MMP txn act – MT1-MMP promoter reporter activation – cell-based, luciferase luminescence, primary screen. HT1080 MT1-MMP promoter luciferase reporter, overnight; stronger effect = higher value. activation factor at 10 µM. 86,000 compounds, 0.16% hits;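 active = activation factor of at least 2 for MT1-MMP transcription at 10 µM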
Jurkat tox 60K – cytotoxicity toward Jurkat T cells, primary screen, cytotoxicity control, cell-based, Jurkat E6.1, 60K MLSMR library; Jurkat E6.1 viability, ATP luminescence, 48 h; 56,000 compounds, 1.2% hits; AID 463, 2006; inhibition, % at 4 µM;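 active = inhibition above the mean inhibition of all tested compounds plus 3 SD, cut at about 28% in these data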
HUVEC inhibit – inhibitors of HUVEC proliferation, primary screen, cell-based, 384-well | CellTiter-Glo luminescence, 72 h; stronger effect = lower value | viability, % at 10 µM (by protocol) | 86,000 compounds, 1.1% hits | AID 648, 2007;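 active = viability at or below 30%; inactive = viability above 30%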;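 note: 100% = median luminescence of DMSO-only cell control wells on each plate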
Active calls of the source: *; / = no result shown.

SMILES	PTK2B oligo ant	H69AR inhibit	Fibroblast inh	MT1-MMP txn act	Jurkat tox 60K	HUVEC inhibit
Cc1cc(C)n(C(C[N+](=O)[O-])c2ccc(Cl)cc2)n1 (centres undefined)	-0.07	/	/	/	/	/
COc1ccc2cc3cc(C(=O)NCCc4ccc(OC)c(OC)c4)oc3nc2c1	-3	29*	120	1.2	18	25*
C[C@@]1(C(NC(=O)Cc2ccc(C(F)(F)F)cc2)c2ccc(-c3ccccc3)cc2)C[C@H]1C1CCCCC1 (some centres undefined)	/	/	/	1.2	/	/
COc1ccc(Cn2c(-c3ccco3)nc3oc4ccccc4c(=O)c3c2=O)cc1	-0.38	29*	72	1	0	75
Cc1onc(-c2ccccc2Cl)c1C(=O)N1CCCc2ccccc21	-0.08	23*	91	1.1	11	90
C=CCn1c(SCc2c(C)noc2C)nc2cc(C(=O)O)ccc2c1=O	1.1	94	85	1	69*	47
Cc1cccc(-n2ccnc2SCC(=O)Nc2nccs2)c1C	-0.83	82	77	1.1	4	97
CCOc1c(OC)cccc1C1CC(=O)Nc2cc3c(cc21)OCCO3 (centres undefined)	/	15*	96	1.1	9	77
CS(=O)(=O)N1CCN(c2ccccc2NC(=O)c2ccc(-c3ccc(Cl)cc3Cl)o2)CC1	-0.66	69	97	1.3	8	89
CCn1c(SCC(=O)N2c3ccccc3CCc3ccccc32)nc2c1c(=O)n(C)c(=O)n2C	0.55	14*	99	0.9	6	94
C=CCSc1nc(C)cc(/C=C\c2ccccc2)c1C#N	-0.07	/	/	/	/	/
CC(C)(C)n1ncc2c(=O)n(CC(=O)NCc3ccc(F)cc3)cnc21	-0.22	21*	84	0.8	54*	58
Cc1cccc(-n2ncc3c(N4CCCc5ccccc54)ncnc32)c1	0.3	35*	94	1.6	/	87
COc1ccc(-c2nnc(SCC(=O)N3CCCc4ccccc43)o2)cc1OC	0.71	37*	98	0.9	5	85
CCOC(=O)c1ccccc1NC(=O)c1ccc(N(C)S(C)(=O)=O)cc1	-0.8	27*	51	1.1	1	41
O=C(NOC(=O)c1ccccc1Cl)c1cccs1	-0.43	81	98	1.1	/	86
O=C(NC1CCCCC1)C(c1ccc2ncccc2c1)N(Cc1ccccc1)C(=O)c1ccc2c(c1)OCCO2 (centres undefined)	-1.9	/	/	/	/	/
O=C(Nc1ccc(N2CCOCC2)c(Cl)c1)c1cc2ccccc2o1	-2.3	54	90	2.1*	/	63
CCc1ccc(N/C(SCc2ccccc2C)=C(/C#N)C(=O)NCc2ccco2)cc1	-0.45	/	/	/	/	/
O=[N+]([O-])c1cc(S(=O)(=O)C(F)(F)F)ccc1Sc1nc2ccccc2s1	-0.98	/	/	/	/	/
CCOC(=O)c1cnc(-n2nc(C)cc2C)nc1NCc1ccc2c(c1)OCO2	-1.5	56	92	1.1	2	24*
CCOC(=O)c1ccc(N=c2sc(C(=O)OC)cc(=O)n2CCCN2CCOCC2)cc1	/	21*	67	1.1	7	58
COc1ccc(Br)cc1/C=N/NC(=O)C(c1ccncc1)N1CCOCC1 (centres undefined)	0.98	/	/	/	/	/
CCCn1c(N2CCN(S(=O)(=O)Cc3ccccc3)CC2)nc2ccccc21	-0.6	39*	57	1.1	7	77
Cc1cc(=O)oc2cc(NC(=O)CCC(=O)O)ccc12	2.2	/	/	/	/	/
SMILES	PTK2B oligo ant	H69AR inhibit	Fibroblast inh	MT1-MMP txn act	Jurkat tox 60K	HUVEC inhibit
CCCc1nc(SCC(=O)N2CCCC2)c2ccccc2n1	0.63	38*	93	1	-4	82
Cc1sc2nc(SCC(=O)NCc3ccco3)n(CCc3ccccc3)c(=O)c2c1C	-1.2	22*	47*	1.1	2	60
CCc1ccc(N2CC(C(=O)N/N=C/c3cccc([N+](=O)[O-])c3)CC2=O)cc1 (centres undefined)	-0.37	/	/	/	/	/
COc1ccc(-c2[nH]ncc2Oc2ccccc2OC)c(O)c1	-2.8	39*	101	1.2	8	98
COc1ccc(OCC(O)Cn2c(=N)n(Cc3ccccc3)c3ccccc32)cc1 (centres undefined)	2.3	82	60	1.3	12	73
CCOc1cc(N2CCOCC2)c(OCC)cc1NC(=O)COc1ncnc2ccc(Br)cc12	1.6	47	42*	/	/	73
CN1c2ccccc2C(C)(C)C12C=Cc1cc(O)ccc1O2 (centres undefined)	-1	/	/	0.8	54*	/
O=C1NC2(CCCC2)N=C1c1ccc(Cl)cc1	-0.51	99	110	1.1	7	87
COCCNC(=O)C1=C(N)C(C(=O)Nc2ccc(C)c(S(=O)(=O)N3CCCCC3)c2)SC1=Nc1ccc(C)cc1C (centres undefined)	-0.06	/	/	/	/	/
COC(=O)CN1C(=O)C(O)(CC(=O)c2ccc(C)cc2)c2cc(Br)ccc21 (centres undefined)	/	/	/	/	-8	/
O=c1oc(-c2ccccc2F)nc2c1cnn2-c1ccccc1	-1.1	54	82	1.2	/	5.9*
C=CCn1c(SCC(=O)Nc2ccc(C(=O)OCC)cc2)nnc1-c1sc(N)nc1C	-0.8	39*	101	1	0	99
Cn1c(=O)c(C(=O)Nc2ncccc2O)c(O)c2ccccc21	-1.2	86	99	1.4	/	98
Cc1ccc(Cn2nnc3c(=O)n(CC(=O)NCc4ccc5c(c4)OCO5)cnc32)cc1	0.13	39*	96	1	-4	67
C[C@@H](C(=O)N[C@@H](CO)Cc1ccccc1)[C@H]1C[C@]1(C)[C@H](NC(=O)OCc1ccccc1)c1ccccc1	/	/	/	1.2	/	/
Cc1ccc2nc(NCCCO)nc(-c3ccccc3)c2c1	1.9	8.9*	73	0.9	/	64
Cc1ccc(C(C#N)c2ccc(C(=O)c3ccc(F)cc3)cc2)cc1 (centres undefined)	-1.9	96	104	1.2	/	17*
O=C(Nc1nc(-c2ccccn2)cs1)c1ccc(Cl)s1	/	2.9*	28*	/	48*	28*
CC(C)(C)C(=O)Nc1sc2c(c1C#N)CCCCC2	0.39	96	105	1.1	/	102
Cc1cc(C)c2ccc(C(=O)O)nc2c1O	0.48	38*	93	1.2	/	83
NC(=O)c1c(NC(=O)c2cc3ccccc3o2)sc2c1CCC2	-0.78	24*	82	/	-6	62
COc1ccc(NC(=O)CC2C(=O)N(c3cccc(OC)c3)C(=O)N2CCC(C)C)cc1 (centres undefined)	0.07	79	92	1.1	/	91
Cc1ccc2oc(=O)c3cnn(CC(=O)N(CCC(C)C)Cc4ccco4)c3c2c1	/	38*	97	1.1	1	71
COc1ccc(/C=C/C(=O)c2ccccc2O)cc1CN1CCOCC1	-0.55	/	/	/	/	/

Source: PubChem BioAssay (several laboratories)
